We go through 1 molecule from ChEMBL document CHEMBL1148398, “Design, synthesis, and biological evaluation of thio-containing compounds with serum HDL-cholesterol-elevating properties” (2004).

Test [1] has as its system Cricetinae gen. sp. The experiment in a line: Percent change in very low-density lipoprotein cholesterol following oral administration of compound in hypercholesterolemic hamsters at 100 mg/kg/day for 14 days. Type of test: functional. Summed up:
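Male Syrian Golden hamsters pre-fed chow plus 0.25% cholesterol for 2 weeks and kept on it. Dosed 100 mg/kg/day by oral gavage in 2% Tween 80/saline for 14 days. Serum total cholesterol and glycerol-blanked triglycerides read enzymatically; lipoproteins separated by FPLC with cholesterol measured in each fraction. % change versus vehicle controls; six per group, p < 0.05.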

Test [2] has as its system Rattus norvegicus. Description: Effect of compound on gain in body weight in 7th group of normal chow-fed male rats after a dose of 100 mg/kg/day. The class given is functional. Summed up: (§1)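 Male Sprague–Dawley CD rats (60–80 g) on standard chow under a reversed 12 h light/dark cycle. Compound was suspended in 1.3% Tween 80/0.25% CMC and given as a single daily oral gavage dose for 4 days. Rats were fasted overnight and killed 24 h after the last dose. Serum ALT, AST, ALKP and LDH were read on a clinical analyzer. Weight gain was start versus end weight. Mean ± SEM, n = 6.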

Test [3] in a line: Effect on serum lipids in 4th group of normal chow-fed male rats after a dose of 10 mg/kg/day was evaluated as ratio of total plasma cholesterol levels to high-density lipoprotein cholesterol levels. The class given is functional. Put shortly: (§2)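 Male Sprague–Dawley CD rats, 60–80 g, chow-fed, dosed by oral gavage daily for 4 days in 1.3% Tween 80/0.25% CMC. Fasted overnight, bled 24 h after the last dose. Serum total cholesterol by enzymatic reagent; HDL-C from cholesterol in FPLC fractions; TPC/HDL-C ratio calculated. Six per group, mean ± SEM.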

Test [4] deals with Cricetinae gen. sp. Description: Effect of compound on low-density lipoprotein cholesterol levels in 2nd group of cholesterol-fed male hamsters at 10 mg/kg/day after 14 days of treatment. The settings on record: Mesocricetus auratus.
A short description of test [5]: Effect on serum lipids in 1st group of cholesterol-fed male hamsters at 3 mg/kg/day after 14 days of treatment was evaluated as ratio of total cholesterol levels to high-density lipoprotein cholesterol levels. Type of test: functional. Summed up: (§3)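 Male Syrian Golden hamsters on chow plus 0.25% cholesterol, 2 weeks before and during dosing. Oral gavage for 14 days in 2% Tween 80/saline. Fasted 4 h before sacrifice. Serum total cholesterol measured enzymatically; HDL-C from cholesterol in FPLC lipoprotein fractions; TC/HDL-C ratio calculated. Six per group, mean ± SEM.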

In test [6] the test system is Rattus norvegicus. The experiment in a line: Effect of compound on triglyceride levels in 6th group of normal chow-fed male rats after a dose of 50 mg/kg/day. The class given is functional, organism-based. Summed up: (§4)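 Male Sprague–Dawley CD rats (60–80 g) on Purina 5001 chow with a reverse 12 h light/dark cycle. Dosed once daily by oral gavage for 4 days, suspended in 1.3% Tween 80 / 0.25% CMC. Fasted overnight and bled 24 h after the last dose. Serum TC and glycerol-blanked TG measured enzymatically; VLDL-C by FPLC fractionation with cholesterol assay. n=6, mean ± SEM.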

The test system of test [7] is Cricetinae gen. sp. Description: Effect of compound on triglycerides level in 1st group of cholesterol-fed male hamsters at 3 mg/kg/day after 14 days of treatment. The settings on record: Mesocricetus auratus.
Test [8] relates to Rattus norvegicus. Description: Effect of compound on total plasma cholesterol levels in 3rd group of normal chow-fed male rats after a dose of 5 mg/kg/day. Type of test: functional, organism-based. Summed up: (§5)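 Male Sprague–Dawley CD rats, 60–80 g, on standard chow with reverse 12 h light/dark cycle. One oral gavage dose daily for 4 days, suspended in 1.3% Tween 80 and 0.25% CMC. Fasted overnight; sacrificed 24 h after the last dose. Serum TC on clinical analyzer, lipoproteins by FPLC with cholesterol per fraction, T4 on analyzer. Mean ± SEM, six rats per group.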

Test [9] can be described thus: Effect on serum lipids in 2nd group of cholesterol-fed male hamsters at 10 mg/kg/day after 14 days of treatment was evaluated as ratio of total cholesterol levels to high-density lipoprotein cholesterol levels. The class given is functional. Summed up:
as §3

Test [10] relates to Rattus norvegicus. The experiment in a line: Effect of compound on total plasma cholesterol levels in 2nd group of normal chow-fed male rats after a dose of 2 mg/kg/day. Type of test: functional, organism-based. Summed up:
as §5

In test [11] the test system is Rattus norvegicus. The experiment in a line: Effect of compound on aspartate aminotransferase (AST) levels in 6th group of normal chow-fed male rats after a dose of 50 mg/kg/day. Type of test: functional, organism-based. Summed up:
as §1

Test [12] deals with Rattus norvegicus. The experiment in a line: Effect of compound on high-density lipoprotein cholesterol levels in 6th group of normal chow-fed male rats after a dose of 50 mg/kg/day. The class given is functional, organism-based.
The test system of test [13] is Rattus norvegicus. The experiment in a line: Effect of compound on liver weight in 2nd group of normal chow-fed male rats after a dose of 2 mg/kg/day. Type of test: functional. Summed up: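 Male Sprague–Dawley CD rats, 60–80 g, on chow with a reverse 12 h light/dark cycle. Given one oral gavage dose daily for 4 days, suspended in 1.3% Tween 80/0.25% CMC. Fasted overnight and sacrificed 24 h after the last dose for blood and liver. Serum liver enzymes read on a clinical analyzer. Six per group, mean ± SEM.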

The subject of test [14] is Rattus norvegicus. The experiment in a line: Effect of compound on relative liver weight in 2nd group of normal chow-fed male rats after a dose of 2 mg/kg/day. The class given is functional. Summed up:
(§6)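 Chow-fed male Sprague–Dawley CD rats, 60–80 g, dosed by oral gavage once daily for 4 days in 1.3% Tween 80/0.25% CMC. Fasted overnight and sacrificed 24 h after the last dose. Liver weight expressed as % of body weight at termination. Six per group, mean ± SEM.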

For test [15], the system named is Rattus norvegicus. Description: Percent change in total plasma cholesterol in hypercholesterolemic rats dosed at 100 mg/kg/day for 8 days. Type of test: functional.
Test [16] has as its system Cricetinae gen. sp. The experiment in a line: Effect of compound on total plasma cholesterol levels in 1st group of cholesterol-fed male hamsters at 3 mg/kg/day after 14 days of treatment. The settings on record: Mesocricetus auratus.
The test system of test [17] is Rattus norvegicus. The experiment in a line: Effect of compound on serum apolipoprotein A1 concentration in chow-fed male rats at a dose of 100 mg/kg/day. The class given is functional, organism-based. Summed up:
(§7)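 Separate dose-response study in male Sprague–Dawley CD rats, 60–80 g, on chow. Oral gavage once daily for 4 days in 1.3% Tween 80 / 0.25% CMC; fasted overnight, bled 24 h after last dose. Apo-A1 by ELISA with rabbit anti-rat primary, alkaline phosphatase-conjugated anti-rabbit IgG and p-nitrophenyl phosphate substrate. HDL-C by FPLC fractionation. Mean ± SEM, six per group.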

Test [18] relates to Rattus norvegicus. The experiment in a line: Effect of compound on alanine aminotransferase (ALT) levels in 2nd group of normal chow-fed male rats after a dose of 2 mg/kg/day. The class given is functional, organism-based. Summed up: as §1
A short description of test [19]: Effect on serum lipids in 7th group of normal chow-fed male rats after a dose of 100 mg/kg/day was evaluated as ratio of total plasma cholesterol levels to high-density lipoprotein cholesterol levels. The class given is functional. Put shortly: as §2
The test system of test [20] is Rattus norvegicus. The experiment in a line: Effect of compound on triglycerides level in 1st group of normal chow-fed male rats after a dose of 1 mg/kg/day. The class given is functional, organism-based. Put shortly: as §4
Test [21] relates to Rattus norvegicus. Description: Effect of compound on relative liver weight in 1st group of normal chow-fed male rats after a dose of 1 mg/kg/day. Type of test: functional. Put shortly: as §6
The subject of test [22] is Rattus norvegicus. The experiment in a line: Effect of compound on serum apolipoprotein A1 concentration in chow-fed male rats at a dose of 0 mg/kg/day. The class given is functional, organism-based. Put shortly: as §7
Test [23] has as its system Rattus norvegicus. Description: Effect of compound on serum high-density lipoprotein cholesterol concentration in chow-fed male rats at a dose of 5 mg/kg/day. The class given is functional, organism-based. Put shortly: as §7
In test [24] the test system is Rattus norvegicus. Description: Effect of compound on serum apolipoprotein A1 concentration in chow-fed male rats at a dose of 10 mg/kg/day. The class given is functional, organism-based. Put shortly:
as §7

`CCN1CC(=O)N(c2cc(Cl)ccc2C)C1=S`: the Change was -33.4% in the test on Cricetinae gen. sp. [1] and 53% in the test with Rattus norvegicus [15]. In addition, the Body weight with Rattus norvegicus [2] worked out at 22.5 g. Further, the Ratio is 1.39 in [3], 3.14 in [5], 2.85 in [9] and 1.56 in test [19]. Also, the Serum level was 136 mg/dL with Cricetinae gen. sp. [4]; 14 mg/dL in the test with Rattus norvegicus [6]; 431 mg/dL with Cricetinae gen. sp. [7]; 62 mg/dL in the test with Rattus norvegicus [8]; 56 mg/dL with Rattus norvegicus [10]; 61 mg/dL with Rattus norvegicus [12]. Also, the Serum level in the test on Cricetinae gen. sp. [16] was 429 mg/dL; with Rattus norvegicus [17], 96.4 mg/dL; in the test on Rattus norvegicus [20] it was 18 mg/dL; in the test with Rattus norvegicus [22], 63.2 mg/dL; in the test on Rattus norvegicus [23], 52.4 mg/dL; in the test with Rattus norvegicus [24], 79.2 mg/dL. Further, the Level in the test with Rattus norvegicus [11] was 232 U l-1; in the test with Rattus norvegicus [18], 59 U l-1. The molecule also had a Liver weight with Rattus norvegicus [13] of 7.3 g. Further, the Relative liver weight was determined as 3.9% with Rattus norvegicus [14] and 4.3% in the test on Rattus norvegicus [21].
